Test results published in ChEMBL document CHEMBL5653631, “A Potent and Selective ULK1 Inhibitor Suppresses Autophagy and Sensitizes Cancer Cells to Nutrient Stress” (iScience, 2018).
Values belong to the compound of their own block, whether it stands above or below them.

Legend:
[1] = biological target: Death-associated protein kinase 1 (Homo sapiens) (UniProt P53355); assay: Inhibition of human recombinant DAPK1 at 500 nM related to control ULK1
[2] = biological target: T1, cAMP-dependent protein kinase catalytic subunit PRKX (Homo sapiens) (UniProt P51817); assay: Inhibition of human recombinant PRKX at 500 nM related to control ULK1
T1 sequence (whole entry): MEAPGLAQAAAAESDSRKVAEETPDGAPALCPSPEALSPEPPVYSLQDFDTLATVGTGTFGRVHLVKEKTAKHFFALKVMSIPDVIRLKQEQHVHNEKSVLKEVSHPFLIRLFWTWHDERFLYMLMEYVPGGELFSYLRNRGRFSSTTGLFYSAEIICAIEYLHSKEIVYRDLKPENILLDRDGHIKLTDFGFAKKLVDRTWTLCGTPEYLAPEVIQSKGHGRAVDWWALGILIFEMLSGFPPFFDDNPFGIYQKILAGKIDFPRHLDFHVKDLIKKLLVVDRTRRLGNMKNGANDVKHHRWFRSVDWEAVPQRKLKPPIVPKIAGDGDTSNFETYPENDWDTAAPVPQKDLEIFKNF

[3] = biological target: Casein kinase I isoform gamma-1 (Homo sapiens) (UniProt Q9HCP0); assay: Inhibition of human recombinant CK1g1 at 500 nM related to control ULK1
[4] = biological target: T2, Ephrin type-B receptor 2 (Homo sapiens) (UniProt P29323); assay: Inhibition of human recombinant EphB2 at 500 nM related to control ULK1
T2 sequence (whole entry): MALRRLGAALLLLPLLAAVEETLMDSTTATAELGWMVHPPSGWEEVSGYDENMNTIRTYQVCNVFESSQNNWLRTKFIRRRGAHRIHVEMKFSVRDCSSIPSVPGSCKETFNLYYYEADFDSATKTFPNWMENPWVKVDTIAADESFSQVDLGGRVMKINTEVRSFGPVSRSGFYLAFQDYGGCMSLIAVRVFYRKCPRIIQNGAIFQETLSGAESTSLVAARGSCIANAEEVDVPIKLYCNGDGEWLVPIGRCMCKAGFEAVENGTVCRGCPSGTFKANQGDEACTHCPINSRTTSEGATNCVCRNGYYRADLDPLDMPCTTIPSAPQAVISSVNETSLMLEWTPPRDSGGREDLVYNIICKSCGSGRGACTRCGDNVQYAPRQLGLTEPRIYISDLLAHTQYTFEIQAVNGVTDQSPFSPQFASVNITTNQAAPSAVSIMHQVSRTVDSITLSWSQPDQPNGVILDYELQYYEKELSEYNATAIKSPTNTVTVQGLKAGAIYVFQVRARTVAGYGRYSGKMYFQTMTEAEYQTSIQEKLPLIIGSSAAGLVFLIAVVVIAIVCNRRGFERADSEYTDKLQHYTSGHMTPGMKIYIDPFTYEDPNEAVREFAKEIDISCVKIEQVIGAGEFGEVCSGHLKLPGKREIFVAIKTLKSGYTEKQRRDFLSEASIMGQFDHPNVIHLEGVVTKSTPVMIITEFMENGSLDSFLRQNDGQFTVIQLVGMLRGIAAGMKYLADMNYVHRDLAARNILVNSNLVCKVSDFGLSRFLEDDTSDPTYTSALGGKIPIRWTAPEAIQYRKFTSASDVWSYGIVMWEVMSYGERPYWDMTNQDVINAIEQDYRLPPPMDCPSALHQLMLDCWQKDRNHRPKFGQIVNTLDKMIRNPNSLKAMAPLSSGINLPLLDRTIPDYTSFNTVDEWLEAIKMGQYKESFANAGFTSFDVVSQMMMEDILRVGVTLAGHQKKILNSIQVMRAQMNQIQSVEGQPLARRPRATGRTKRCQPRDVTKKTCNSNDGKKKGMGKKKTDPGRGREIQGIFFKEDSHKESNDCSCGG

[5] = biological target: Protein-tyrosine kinase 6 (Homo sapiens) (UniProt Q13882); assay: Inhibition of human recombinant BRK at 15 nM in presence of ATP by radiometric assay relative to control
Outline: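 Part of a radiometric in vitro activity panel of 327 recombinant human kinases. Each kinase was tested in duplicate at one inhibitor concentration. Activity remaining was expressed as a percentage of the vehicle control, and percent inhibition was taken as 100 minus that value.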

[6] = biological target: Activated CDC42 kinase 1 (Homo sapiens) (UniProt Q07912); assay: Inhibition of human recombinant ACK at 15 nM in presence of ATP by radiometric assay relative to control
Outline: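 Panel of 327 recombinant human kinases in radiometric activity assays, each screened in duplicate at a single inhibitor concentration; percent activity remaining relative to vehicle control, percent inhibition taken as 100 minus activity remaining.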

[7] = biological target: Ribosomal protein S6 kinase alpha-2 (Homo sapiens) (UniProt Q15349); assay: Inhibition of human recombinant RSK3 at 15 nM in presence of ATP by radiometric assay relative to control
[8] = biological target: Rho-associated protein kinase 2 (Homo sapiens) (UniProt O75116); assay: Inhibition of human recombinant ROCK2 at 15 nM in presence of ATP by radiometric assay relative to control
[9] = biological target: T3, SNF-related serine/threonine-protein kinase (Homo sapiens) (UniProt Q9NRH2); assay: Inhibition of human recombinant SNRK at 40 nM in presence of ATP by radiometric assay relative to control
T3 sequence (whole entry): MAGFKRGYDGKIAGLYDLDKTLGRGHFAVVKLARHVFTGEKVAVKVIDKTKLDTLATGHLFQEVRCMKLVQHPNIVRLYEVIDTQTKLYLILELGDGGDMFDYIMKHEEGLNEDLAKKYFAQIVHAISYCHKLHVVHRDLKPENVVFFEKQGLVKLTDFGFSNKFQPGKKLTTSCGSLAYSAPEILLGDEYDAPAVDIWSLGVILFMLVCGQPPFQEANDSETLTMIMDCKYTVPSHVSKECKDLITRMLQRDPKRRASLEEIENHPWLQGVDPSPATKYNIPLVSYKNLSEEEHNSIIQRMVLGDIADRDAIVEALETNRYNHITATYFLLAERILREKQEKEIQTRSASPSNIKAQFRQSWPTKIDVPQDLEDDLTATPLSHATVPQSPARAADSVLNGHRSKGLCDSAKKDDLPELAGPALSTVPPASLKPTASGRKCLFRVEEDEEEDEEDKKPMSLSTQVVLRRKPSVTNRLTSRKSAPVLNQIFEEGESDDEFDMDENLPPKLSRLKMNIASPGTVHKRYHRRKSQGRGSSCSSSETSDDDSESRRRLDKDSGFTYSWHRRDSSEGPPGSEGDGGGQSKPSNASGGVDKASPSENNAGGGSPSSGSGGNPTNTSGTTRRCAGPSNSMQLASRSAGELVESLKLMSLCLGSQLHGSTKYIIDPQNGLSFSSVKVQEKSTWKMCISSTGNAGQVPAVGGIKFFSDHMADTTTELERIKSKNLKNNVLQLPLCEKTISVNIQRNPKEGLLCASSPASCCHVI

Chain of Casein kinase I isoform gamma-1 (Homo sapiens) (Q9HCP0 whole entry, looked up, canonical isoform): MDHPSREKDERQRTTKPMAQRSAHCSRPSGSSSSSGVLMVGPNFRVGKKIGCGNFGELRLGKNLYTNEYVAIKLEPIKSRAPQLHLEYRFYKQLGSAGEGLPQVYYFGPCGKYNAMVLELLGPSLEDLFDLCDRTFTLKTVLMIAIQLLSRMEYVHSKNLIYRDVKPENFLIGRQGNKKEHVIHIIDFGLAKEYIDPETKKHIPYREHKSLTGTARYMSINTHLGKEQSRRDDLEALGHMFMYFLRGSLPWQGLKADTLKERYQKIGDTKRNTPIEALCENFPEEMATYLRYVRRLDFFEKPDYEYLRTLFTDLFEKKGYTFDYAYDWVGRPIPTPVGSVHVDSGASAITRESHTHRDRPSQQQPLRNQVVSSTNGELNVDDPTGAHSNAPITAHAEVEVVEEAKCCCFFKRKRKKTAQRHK
Chain of Death-associated protein kinase 1 (Homo sapiens) (P53355 whole entry, looked up): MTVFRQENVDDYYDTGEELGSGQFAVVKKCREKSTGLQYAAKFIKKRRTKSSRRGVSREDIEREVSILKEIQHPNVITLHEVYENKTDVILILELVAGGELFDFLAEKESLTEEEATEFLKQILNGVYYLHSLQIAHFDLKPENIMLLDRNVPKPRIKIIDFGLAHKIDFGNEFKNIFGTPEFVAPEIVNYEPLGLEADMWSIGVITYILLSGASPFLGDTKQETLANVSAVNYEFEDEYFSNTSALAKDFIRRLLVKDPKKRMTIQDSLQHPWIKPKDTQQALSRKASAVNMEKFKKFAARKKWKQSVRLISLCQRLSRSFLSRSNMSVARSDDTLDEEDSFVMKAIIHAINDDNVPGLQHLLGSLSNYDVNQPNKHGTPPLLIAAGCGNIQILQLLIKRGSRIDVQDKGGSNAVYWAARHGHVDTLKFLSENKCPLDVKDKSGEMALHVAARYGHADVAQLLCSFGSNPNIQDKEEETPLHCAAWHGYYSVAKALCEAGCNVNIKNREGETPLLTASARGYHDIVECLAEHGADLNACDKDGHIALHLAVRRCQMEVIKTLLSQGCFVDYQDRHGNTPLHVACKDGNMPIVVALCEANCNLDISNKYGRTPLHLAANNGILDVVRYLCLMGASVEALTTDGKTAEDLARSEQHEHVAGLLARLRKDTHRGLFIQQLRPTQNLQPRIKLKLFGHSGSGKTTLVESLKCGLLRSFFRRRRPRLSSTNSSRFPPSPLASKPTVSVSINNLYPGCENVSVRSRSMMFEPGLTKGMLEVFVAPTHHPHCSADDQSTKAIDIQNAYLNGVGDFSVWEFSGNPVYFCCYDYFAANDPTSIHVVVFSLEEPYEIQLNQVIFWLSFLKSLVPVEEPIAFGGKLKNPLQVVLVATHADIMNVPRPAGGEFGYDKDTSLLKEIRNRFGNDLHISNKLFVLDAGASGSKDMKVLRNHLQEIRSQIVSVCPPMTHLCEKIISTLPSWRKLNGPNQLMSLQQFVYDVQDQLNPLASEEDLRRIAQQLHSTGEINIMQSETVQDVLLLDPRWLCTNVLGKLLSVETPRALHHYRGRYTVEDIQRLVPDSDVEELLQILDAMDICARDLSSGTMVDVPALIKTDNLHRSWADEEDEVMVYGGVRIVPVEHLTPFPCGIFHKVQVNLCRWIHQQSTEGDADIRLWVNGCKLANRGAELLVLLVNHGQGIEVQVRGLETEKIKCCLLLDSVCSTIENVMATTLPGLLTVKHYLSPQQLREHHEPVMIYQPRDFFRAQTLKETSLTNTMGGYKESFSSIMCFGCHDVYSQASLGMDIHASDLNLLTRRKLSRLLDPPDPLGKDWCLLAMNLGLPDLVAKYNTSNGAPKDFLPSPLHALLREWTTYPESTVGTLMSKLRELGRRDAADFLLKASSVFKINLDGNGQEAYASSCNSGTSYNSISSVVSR
Chain of Protein-tyrosine kinase 6 (Homo sapiens) (Q13882 whole entry, looked up): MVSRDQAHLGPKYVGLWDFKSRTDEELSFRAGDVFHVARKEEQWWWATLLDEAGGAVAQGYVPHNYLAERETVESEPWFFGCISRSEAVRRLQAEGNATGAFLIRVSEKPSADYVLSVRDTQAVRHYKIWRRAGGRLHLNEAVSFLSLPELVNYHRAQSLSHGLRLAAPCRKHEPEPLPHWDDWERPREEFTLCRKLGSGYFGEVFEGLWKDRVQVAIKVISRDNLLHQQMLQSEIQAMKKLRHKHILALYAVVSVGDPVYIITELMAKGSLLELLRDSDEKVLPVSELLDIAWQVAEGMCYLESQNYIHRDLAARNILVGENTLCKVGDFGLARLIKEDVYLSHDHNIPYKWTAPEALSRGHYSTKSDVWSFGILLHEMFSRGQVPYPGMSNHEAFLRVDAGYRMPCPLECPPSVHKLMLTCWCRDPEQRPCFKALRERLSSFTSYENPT
Chain of Rho-associated protein kinase 2 (Homo sapiens) (O75116 whole entry, looked up): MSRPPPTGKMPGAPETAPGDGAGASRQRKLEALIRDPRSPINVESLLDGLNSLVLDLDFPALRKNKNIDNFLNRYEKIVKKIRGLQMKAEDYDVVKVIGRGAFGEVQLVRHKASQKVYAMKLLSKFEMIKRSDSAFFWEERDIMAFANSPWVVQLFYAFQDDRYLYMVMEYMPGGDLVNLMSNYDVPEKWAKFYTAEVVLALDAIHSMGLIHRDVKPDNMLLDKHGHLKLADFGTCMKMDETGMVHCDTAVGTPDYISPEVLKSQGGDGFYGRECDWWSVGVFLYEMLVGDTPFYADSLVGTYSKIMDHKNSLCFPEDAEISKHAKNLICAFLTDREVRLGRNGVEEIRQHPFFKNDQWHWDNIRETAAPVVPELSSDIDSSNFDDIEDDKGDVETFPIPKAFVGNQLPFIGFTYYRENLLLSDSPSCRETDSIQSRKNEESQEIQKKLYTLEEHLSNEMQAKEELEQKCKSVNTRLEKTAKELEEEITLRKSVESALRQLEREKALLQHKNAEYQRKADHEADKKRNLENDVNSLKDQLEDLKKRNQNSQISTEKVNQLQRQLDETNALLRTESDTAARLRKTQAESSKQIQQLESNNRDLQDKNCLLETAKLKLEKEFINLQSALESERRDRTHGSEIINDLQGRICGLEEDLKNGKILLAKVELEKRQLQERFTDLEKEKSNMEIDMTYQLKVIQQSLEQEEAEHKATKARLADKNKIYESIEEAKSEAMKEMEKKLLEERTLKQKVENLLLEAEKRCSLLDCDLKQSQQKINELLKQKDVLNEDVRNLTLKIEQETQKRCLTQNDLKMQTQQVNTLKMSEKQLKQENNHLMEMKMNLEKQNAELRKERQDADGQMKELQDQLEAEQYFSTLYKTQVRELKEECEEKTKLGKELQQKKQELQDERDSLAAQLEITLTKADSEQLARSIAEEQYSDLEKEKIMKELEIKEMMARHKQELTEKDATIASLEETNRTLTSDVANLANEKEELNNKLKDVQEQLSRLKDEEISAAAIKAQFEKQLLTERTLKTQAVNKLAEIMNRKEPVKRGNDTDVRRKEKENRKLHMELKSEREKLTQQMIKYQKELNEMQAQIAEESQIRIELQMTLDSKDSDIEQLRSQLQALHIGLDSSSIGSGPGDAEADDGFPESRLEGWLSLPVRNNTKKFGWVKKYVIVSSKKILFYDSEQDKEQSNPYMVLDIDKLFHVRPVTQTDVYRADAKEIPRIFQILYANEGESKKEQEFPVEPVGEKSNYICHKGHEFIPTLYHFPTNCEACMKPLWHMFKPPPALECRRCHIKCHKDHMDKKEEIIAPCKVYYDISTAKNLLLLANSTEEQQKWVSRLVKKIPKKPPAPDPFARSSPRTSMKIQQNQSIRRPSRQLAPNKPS
Chain of Activated CDC42 kinase 1 (Homo sapiens) (Q07912 whole entry, looked up): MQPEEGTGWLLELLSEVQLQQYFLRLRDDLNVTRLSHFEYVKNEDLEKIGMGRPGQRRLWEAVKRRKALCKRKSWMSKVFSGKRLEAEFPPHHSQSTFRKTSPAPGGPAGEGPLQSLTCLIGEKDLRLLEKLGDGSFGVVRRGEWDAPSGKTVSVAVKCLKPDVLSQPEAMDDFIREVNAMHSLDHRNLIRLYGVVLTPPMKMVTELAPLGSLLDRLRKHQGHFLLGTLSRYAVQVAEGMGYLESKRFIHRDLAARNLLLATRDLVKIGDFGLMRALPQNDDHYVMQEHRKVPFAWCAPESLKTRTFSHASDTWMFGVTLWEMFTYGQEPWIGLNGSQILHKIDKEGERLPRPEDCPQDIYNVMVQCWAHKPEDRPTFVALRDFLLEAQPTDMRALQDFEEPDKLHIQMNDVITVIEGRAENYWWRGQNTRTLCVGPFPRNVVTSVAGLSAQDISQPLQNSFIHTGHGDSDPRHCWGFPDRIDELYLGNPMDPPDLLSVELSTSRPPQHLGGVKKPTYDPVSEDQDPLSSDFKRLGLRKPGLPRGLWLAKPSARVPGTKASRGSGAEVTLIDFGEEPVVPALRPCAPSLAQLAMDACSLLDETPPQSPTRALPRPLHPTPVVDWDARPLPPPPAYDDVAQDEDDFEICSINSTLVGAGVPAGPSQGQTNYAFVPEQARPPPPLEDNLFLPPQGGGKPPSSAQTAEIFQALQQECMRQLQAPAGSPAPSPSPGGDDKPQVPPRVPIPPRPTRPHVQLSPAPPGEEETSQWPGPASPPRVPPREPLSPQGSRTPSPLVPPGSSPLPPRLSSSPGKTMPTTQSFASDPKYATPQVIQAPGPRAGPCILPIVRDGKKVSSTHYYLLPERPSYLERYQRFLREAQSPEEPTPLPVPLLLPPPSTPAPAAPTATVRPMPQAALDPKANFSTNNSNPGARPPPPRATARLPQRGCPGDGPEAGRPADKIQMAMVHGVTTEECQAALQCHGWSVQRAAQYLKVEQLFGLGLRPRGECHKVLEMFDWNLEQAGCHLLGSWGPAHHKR

- fold change (FC) [2]: 0.22
- fold change (FC) [3]: 0
- fold change (FC) [4]: 0.2
Structure (SMILES): CNC(=O)c1ccccc1Oc1nc(Nc2cc(OC)c(OC)c(OC)c2)ncc1Br
- fold change (FC) [1]: 0

- inhibition [5]: 8%
- inhibition [6]: 0%
- inhibition [7]: 3%
- inhibition [8]: 0%
Structure (SMILES): CC(C)[C@H](NC(=O)c1cc(-c2cnn3cc(-c4ccc(OCCN5CCCCC5)cc4)cnc23)cs1)C(F)(F)F

- inhibition [9]: 0%
Structure (SMILES): O=C(N[C@@H](C1CC1)C(F)(F)F)c1cc(-c2cnn3cc(-c4ccc(F)cc4)cnc23)cs1
